MrgX1 agonist: activates human MrgX1 receptor signaling; Q96LB2; MrgX1-HEK293 cells, Fluo-4 calcium fluorescence, agonist mode; active compounds read high; B-score at 10 µM; hit rate 0.44% among 310,000; AID 588627;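 active = calcium response B-score plate-corrected fluorescence ratio at least 3 library SD, with starting fluorescence B-score inside 5 SD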
Target sequence (Q96LB2 whole entry, looked up): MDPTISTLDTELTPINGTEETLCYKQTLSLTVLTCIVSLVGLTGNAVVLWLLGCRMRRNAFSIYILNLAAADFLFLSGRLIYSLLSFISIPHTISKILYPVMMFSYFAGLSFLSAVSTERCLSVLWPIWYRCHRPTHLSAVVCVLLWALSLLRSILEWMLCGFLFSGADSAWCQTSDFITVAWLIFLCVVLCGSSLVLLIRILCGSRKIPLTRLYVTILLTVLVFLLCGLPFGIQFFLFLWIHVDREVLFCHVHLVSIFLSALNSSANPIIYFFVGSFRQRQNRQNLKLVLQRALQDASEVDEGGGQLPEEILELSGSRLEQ
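Assay system: stable human MrgX1 HEK293 cell line. Quantity: 15,000 cells per well. Schedule: cells plated overnight, dye loaded 0.5 h 37 °C, 0.5 h room temperature. Detection: Fluo-4 NW calcium-flux fluorescence, kinetic read. Read-out basis: peak-minus-minimum fluorescence over baseline, converted to B scores. Control set: positive and negative control wells on each plate.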
RGS4 act: potentiators or activators of RGS4 | HEK293 M3R/inducible RGS4, carbachol calcium flux Fluo4; active compounds read low | B-score at 10 µM | hit rate 0.92% among 310,000;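 active = B-score of the integrated calcium signal more than 4 SD below the library mean, with starting fluorescence not abnormally high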;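 note: negative B-score means reduced calcium response which marks RGS4 activation or potentiation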
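Material: M3R-expressing HEK293 line, RGS4 induced by doxycycline | Schedule: Overnight RGS4 induction, 30 min dye load 37 °C, 20 min compound RT | Measured by: Fluo4 fluorescence kinetic imaging of calcium | Read-out: Integrated calcium ratio converted to B score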
RGS4 inh: inhibitors of human RGS4 | P49798 | HEK293 M3R/RGS4 inducible, Fluo-4 calcium flux; active compounds read high; triggered by carbachol at its EC20 | B-score at 10 µM | hit rate 0.45% among 310,000 | AID 463165;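 active = B-score, a plate-corrected calcium signal, over three deviations above library mean, with baseline fluorescence within five deviations of library mean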;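 note: RGS4 expression induced by doxycycline in cells with stable M3 receptor; B-score is computed from the integrated fluorescence ratio over baseline after carbachol; higher B-score means a larger calcium signal and so more RGS4 inhibition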
Target sequence (P49798 whole entry, looked up): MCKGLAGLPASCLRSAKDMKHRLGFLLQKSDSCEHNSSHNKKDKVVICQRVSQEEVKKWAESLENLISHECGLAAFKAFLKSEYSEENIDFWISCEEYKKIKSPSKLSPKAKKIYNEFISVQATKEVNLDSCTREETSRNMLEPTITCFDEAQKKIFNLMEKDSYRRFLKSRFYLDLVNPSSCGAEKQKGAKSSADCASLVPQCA
MrgX1 allo act: human MrgX1 positive allosteric modulation, primary screen | AID 588675 | B-score at 10 µM | Q96LB2 | hit rate 0.63% among 310,000 | MrgX1-HEK293, Fluo-4 calcium flux, FDSS; active compounds read high;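 active = plate-corrected calcium response at least 3 library SD above typical, normal starting fluorescence, not activating the receptor alone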;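 note: compound read alongside a low EC10 to EC30 dose of BAM8-22 agonist; peak minus trough fluorescence over baseline measured at the second addition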
MrgX1 antagonist: antagonists of human MrgX1 receptor | Q96LB2 | MRGX1-HEK293 calcium flux, Fluo-4, BAM8-22 antagonism; active compounds read low | B-score at 10 µM | hit rate 1.3% among 310,000;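 active = calcium-response B-score plate-corrected more than 3 library SD below zero, starting fluorescence within 5 deviations, no agonist response on first addition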;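 note: peak minus trough fluorescence over baseline after final BAM8-22 challenge near maximal dose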
MrgX1 ag confirm: confirmation of human MrgX1 receptor agonists; MrgX1-HEK293, Fluo-4 calcium fluorescence, FDSS; activation, % at 10 µM; shares compounds with MrgX1 agonist; AID 602412; hit rate 78% among 600;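 active = calcium signal rise, corrected for plate position, at least 3 library SD high, with starting brightness within 5 such deviations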
MrgX1 allo conf: human MrgX1 positive allosteric modulation, re-confirmation; shares compounds with MrgX1 allo act; MrgX1-HEK293, Fluo-4 calcium fluorescence, FDSS; activation (ratio percentage), % at 10 µM; hit rate 13% among 1,200; AID 602413;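 active = ratio at least 3 SD above the weak peptide control, stable starting fluorescence, no direct agonism earlier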;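 note: compound followed by low BAM8-22 agonist challenge near EC20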
HEK293 Ca flux: counter-screen for MrgX1 antagonists: effect in parental HEK293 cells | shares compounds with MrgX1 antagonist | Fluo-4 calcium fluorescence, FDSS | fluorescence ratio F(max-min)/F0 at 10 µM | hit rate 2% among 4,000 | AID 624111;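 active = duplicate-averaged calcium fluorescence ratio at least three times the standard deviation of buffer wells, a nonspecific response in parental cells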
HEK293 Ca counter: activity in parental HEK293 cells without MrgX1; shares compounds with MrgX1 antagonist; parental HEK293 calcium flux, Fluo-4 fluorescence ratio; active compounds read high; fluorescence ratio F(max-min)/F0 at 10 µM; hit rate 0.4% among 4,000;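 active = calcium fluorescence ratio, averaged over duplicates, at least 3 SD of the buffer-well ratio, meaning a nonspecific response in receptor-free cells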;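 note: untransfected parental HEK293 lacking MrgX1 used as counterscreen for MrgX1 allosteric activators; fluorescence change taken during the second addition on a kinetic imager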
HEK293 Ca cntr2: MrgX1 activator counter-screen hit in parental HEK293 cells | fluorescence ratio F(max-min)/F0 at 10 µM | Fluo-4 calcium fluorescence (FDSS); active compounds read high | shares compounds with MrgX1 antagonist | hit rate 8.7% among 4,000;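 active = calcium fluorescence ratio at least three times the spread of buffer wells, meaning a non-specific response in parental cells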
Starred values were filed as active, the others as inactive; i = inactive; . = no result given. Rows were chosen to be rich in hits. Some 3.5% of all compounds tested hit in one or more screens of this group.

SMILES	MrgX1 agonist	RGS4 act	RGS4 inh	MrgX1 allo act	MrgX1 antagonist	MrgX1 ag confirm	HEK293 Ca flux	HEK293 Ca counter	HEK293 Ca cntr2	others
Cc1ccccc1C(=O)NNC(=S)NC(=O)c1ccc(Cl)cc1Cl	172*	-10*	i	i	i	776%*	i	i	154*
CC(C)(C)C(=O)N1CCN(c2nc3ccc(Cl)cc3s2)CC1	i	i	i	i	i	.	.	.	.
Cc1nc(-c2cc(C#N)c(Sc3cccc(C(F)(F)F)c3)nc2C)cs1	i	i	i	i	i	.	.	.	.
COc1ccc(NC(=O)CSc2nnc3ccc(-c4cccnc4)nn23)c(OC)c1	i	i	i	i	i	.	.	.	.
CC(C)NC[C@H](O)c1ccc(O)c(O)c1	32*	.	.	i	i	124%*	i	i	i
CC1(C)CC(=O)c2sc(NC(=O)c3ccccc3)nc2C1	i	i	i	i	i	.	.	.	.
Cc1onc(-c2ccccc2)c1C(=O)NNC(=S)NC(=O)c1ccc(Br)cc1	86*	i	i	i	i	705%*	i	i	138*
CCOc1ccccc1NC(=O)Cc1coc2ccc(C)cc12	i	i	i	14*	i	.	i	i	i	MrgX1 allo conf=i
Cc1cc(N2CCN(C)CC2)nc2ccc(NC(=O)c3ccc(Br)o3)cc12	i	i	i	i	i	.	.	.	.
C=C(C)COc1ccc(-c2[nH]ncc2-c2ccccc2)c(O)c1	i	i	i	16*	i	.	i	i	i	MrgX1 allo conf=14%*
Cc1ccc(NC(=O)CCl)cc1S(=O)(=O)N1CCCCCC1	29*	i	i	i	i	169%*	i	i	i
COc1cc(/C=C/c2[nH]c(=O)[nH]c(=O)c2[N+](=O)[O-])ccc1OCCC(C)C	i	i	i	i	i	.	.	.	.
CC(C)(C)NC(=O)COc1coc(CN2CCN(C(=O)c3ccco3)CC2)cc1=O	i	i	i	i	i	.	.	.	.
CCN1CC(CN(C)Cc2nc(-c3ccc(OC)c4ccccc34)oc2C)CC1=O (centres undefined)	i	i	i	i	i	.	.	.	.
Cc1nn(C)c(C(=O)Nc2cccc(Nc3ccccc3)c2)c1[N+](=O)[O-]	i	i	i	i	i	.	.	.	.
CCC(=O)N(C)CCc1cc2c(c(OC)c1/C=N/NC(=O)c1ccc(Br)cc1)OCO2	i	i	i	i	i	.	.	.	.
S=c1[nH]nc([C@@H]2C[C@H]2c2ccccc2)n1-c1ccccc1Cl	i	i	i	7.7*	i	.	i	i	i	MrgX1 allo conf=i
CSC1=NSC2=NC(=O)/C(=C\c3ccc(OC(=O)c4ccco4)cc3)C(=N)N12	i	i	i	41*	i	.	i	i	i	MrgX1 allo conf=i
Cc1cc(C)c(S(=O)(=O)N2CCCC(C(=O)NC3CCCC3)C2)c(C)c1 (centres undefined)	i	i	i	i	i	.	.	.	.
CCOCCn1c(N2CCCC2)nc2c1c(=O)n(C)c(=O)n2C	i	i	i	i	i	.	.	.	.
O=C(NCCOc1ccccc1)c1ccccc1Cl	i	i	i	i	i	.	.	.	.
O=C(NCCc1ccc(F)cc1)c1ccc2c(=O)n3c(nc2c1)CCC3	32*	i	i	i	i	217%*	i	i	52*
COc1ccc(OC)c(N(CC(=O)N2CCN(c3cc(Cl)ccc3C)CC2)S(C)(=O)=O)c1	i	i	i	29*	i	.	i	i	54*	MrgX1 allo conf=93%*
Cc1cc(N2CCN(C)CC2)nc2ccc(NC(=S)N3CCC4(CC3)OCCO4)cc12	i	i	i	7.4*	i	.	i	i	i	MrgX1 allo conf=i
O=C(c1cccc(S(=O)(=O)N2CCOCC2)c1)N1CCCC(C(F)(F)F)C1 (centres undefined)	i	i	i	i	i	.	.	.	.
SMILES	MrgX1 agonist	RGS4 act	RGS4 inh	MrgX1 allo act	MrgX1 antagonist	MrgX1 ag confirm	HEK293 Ca flux	HEK293 Ca counter	HEK293 Ca cntr2	others
CN(C)CCOC1c2ccccc2CCc2ccc3ccccc3c21 (centres undefined)	57*	i	i	i	i	142%*	i	i	i
COc1ccc(NC(=O)CS(=O)c2cccc(C(F)(F)F)c2)cc1 (centres undefined)	i	i	i	i	i	.	.	.	.
COCC(=O)c1[nH]c2ccccc2c1C	41*	i	i	i	i	196%*	i	i	i
COc1ccc(NC(=O)c2csc3c2CCCCC3)c(OC)c1	i	i	i	19*	i	.	i	i	i	MrgX1 allo conf=i
O=C(CC1CS(=O)(=O)CC1CC(=O)Oc1ccccc1F)Oc1ccccc1F (centres undefined)	i	i	i	i	i	.	.	.	.
CC1=CC2=NC(=O)/C(=C/c3cccn3Cc3ccccc3)C(=N)N2O1	i	i	i	i	i	.	.	.	.
CCCCn1c(=NC(=O)c2ccco2)c(C(=O)OCC)cc2c(=O)n3cccc(C)c3nc21	i	i	i	i	i	.	.	.	.
CCOC(=O)C1=C(CN2CCC(C)CC2)NC(=O)NC1c1ccc(Cl)cc1 (centres undefined)	39*	i	i	i	i	195%*	i	i	i
COc1ccc(-c2cn[nH]c2-c2ccc(OC)cc2O)cc1	i	i	i	16*	i	.	i	i	i	MrgX1 allo conf=12%*
COc1cccc(N/C(N)=N/c2nc(C(F)(F)F)cc(C(F)(F)F)n2)c1	i	i	i	10*	i	.	i	i	i	MrgX1 allo conf=i
C/[N+]([O-])=C\c1coc2ccccc2c1=O	i	i	i	i	i	.	.	.	.
COc1ccccc1OCC(=O)Nc1ccc(NC(=O)COc2ccccc2OC)cc1	i	i	i	i	i	.	.	.	.

Screening results from PubChem.
